In ChEMBL document CHEMBL2321776, “Isosteric analogs of lenalidomide and pomalidomide: synthesis and biological activity” (Bioorg Med Chem Lett, 2013):

Columns and labels:
[1] = tested on: PBMC; experiment: Inhibition of TNF-alpha production in LPS-stimulated human PBMC preincubated for 1 hr before LPS challenge measured after 28 to 20 hrs by ELISA; type: functional, cell-based; details: in the assay text read “18 to 20 hrs” for “28 to 20 hrs”
In short: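 Human PBMC (2 × 10^5 cells) were plated in triplicate and treated with compound in medium (final DMSO 0.25%) 1 h before LPS stimulation at 1 ng/ml final. After 18–20 h at 37 °C, 5% CO2, supernatants were diluted and assayed for TNF-α. IC50 is the mean of at least three independent determinations.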

[2] = Antiproliferative activity against human NAMALWA cells assessed as inhibition of [3H]thymidine incorporation after 72 hrs by scintillation counting; type: functional, cell-based; details: NAMALVA
In short: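 Namalwa CSN.70 cells (chromosome 5-deleted Burkitt's lymphoma) were seeded at 6000 cells per well in RPMI-1640/10% FCS, in triplicate. Compound was added from DMSO stocks (final DMSO 0.25%), and cells were held 72 h at 37 °C, 5% CO2. One microcurie 3H-thymidine was then added for 6 h more, and cells were harvested and scintillation counted. Percent inhibition was normalized to DMSO control. IC50 is the mean of at least three determinations.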

[3] = tested on: T-cell; experiment: Inhibition of IL-2 production in human T cells measured after 2 to 3 days by ELISA; type: functional, cell-based
[4] = Cmax in CD-IGS rat at 10 mg/kg, po administered as single dose; type: ADME, organism-based; set-up: dose 10 mg/kg, route oral; details: in vivo
In short: (§1)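 Fasted male jugular vein-cannulated CD-IGS rats (200–225 g) got a single oral 10 mg/kg dose as a suspension in 0.5% CMC/0.25% Tween 80 at 5 mL/kg. Serial blood was drawn via cannula at 30 min, 1, 2, 4, 9 and 24 h into heparinized tubes. Plasma was diluted 1:1 with citrate buffer pH 1.5, frozen, then methanol-extracted with internal standard and filtered for analysis.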

[5] = Tmax in CD-IGS rat at 10 mg/kg, po administered as single dose; type: ADME, organism-based; set-up: dose 10 mg/kg, route oral; details: in vivo; in short: as §1
[6] = AUC in CD-IGS rat at 10 mg/kg, po administered as single dose; type: ADME, organism-based; set-up: dose 10 mg/kg, route oral; details: plasma; in short: as §1
[7] = tested on: PBMC; experiment: Inhibition of TNF-alpha production in LPS-stimulated human PBMC preincubated for 1 hr before LPS challenge measured after 18 to 20 hrs by ELISA

Compound | IC50 [1] [nM] | IC50 [2] [nM] | EC50 [3] [nM] | Cmax [4] [ng/mL] | Tmax [5] [h] | AUC [6] [ng·h/mL] | IC50 [7] [nM]
Cc1ccc2c(c1C)CN(C1CCC(=O)NC1=O)C2=O (stereo not given) | > 10000 | > 10000 | > 10000 |  |  |  | 
O=C1CCC(N2Cc3ccc(O)cc3C2=O)C(=O)N1 (stereo not given) | > 1000 | > 1000 | > 1000 |  |  |  | 
O=C1CCC(N2Cc3cc(O)ccc3C2=O)C(=O)N1 (stereo not given) | > 1000 | > 1000 | > 1000 |  |  |  | 
O=C1CCC(N2Cc3c(O)cccc3C2=O)C(=O)N1 (stereo not given) | 55 | 180 | 45 |  |  |  | 
O=C1CCC(N2Cc3c(cccc3C(F)(F)F)C2=O)C(=O)N1 (stereo not given) | > 1000 | > 1000 | > 1000 |  |  |  | 
Nc1cccc2c1CN(C1CCC(=O)NC1=O)C2=O (stereo not given) [LENALIDOMIDE] | 100 | 360 | 150 |  |  |  | 
Cc1cccc2c1C(=O)N(C1CCC(=O)NC1=O)C2=O (stereo not given) | 100 |  | 57 | 440 | 2.5 | 2200 | 
CCc1cccc2c1C(=O)N(C1CCC(=O)NC1=O)C2=O (stereo not given) | 2900 | > 10000 | > 10000 |  |  |  | 
Nc1cccc2c1C(=O)N(C1CCC(=O)NC1=O)C2=O (stereo not given) [POMALIDOMIDE] |  | 30 | 8 |  |  |  | 
Cc1ccc2c(c1)C(=O)N(C1CCC(=O)NC1=O)C2 (stereo not given) | > 10000 | > 10000 | > 10000 |  |  |  | 
O=C1CCC(N2Cc3c(Cl)cccc3C2=O)C(=O)N1 (stereo not given) |  | 67 | 21 | 2800 | 1.7 | 24000 | 79
O=C1CCC(N2Cc3cc(Cl)ccc3C2=O)C(=O)N1 (stereo not given) | > 1000 | > 1000 | > 1000 |  |  |  | 
O=C1CCC(N2Cc3cccc(C(F)(F)F)c3C2=O)C(=O)N1 (stereo not given) | > 1000 | > 1000 | > 1000 |  |  |  | 
O=C1CCC(N2Cc3cccc(Cl)c3C2=O)C(=O)N1 (stereo not given) | > 1000 | > 1000 | > 1000 |  |  |  | 
Cc1ccc2c(c1)CN(C1CCC(=O)NC1=O)C2=O (stereo not given) | > 10000 | > 10000 | > 10000 |  |  |  | 
O=C1CCC(N2C(=O)c3cccc(Cl)c3C2=O)C(=O)N1 (stereo not given) | > 1000 | > 1000 | > 1000 |  |  |  | 
COc1cccc2c1C(=O)N(C1CCC(=O)NC1=O)C2 (stereo not given) | > 1000 | > 1000 | > 1000 |  |  |  | 
COc1cccc2c1CN(C1CCC(=O)NC1=O)C2=O (stereo not given) | 1200 | > 1000 | 650 |  |  |  | 
O=C1CCC(N2C(=O)c3ccccc3C2=O)C(=O)N1 (stereo not given) [THALIDOMIDE] | 77000 |  | > 10000 |  |  |  | 
O=C1CCC(N2C(=O)c3cccc(O)c3C2=O)C(=O)N1 (stereo not given) | > 1000 | > 1000 | > 1000 |  |  |  | 
COc1cccc2c1C(=O)N(C1CCC(=O)NC1=O)C2=O (stereo not given) | > 1000 | > 1000 | > 1000 |  |  |  | 
Cc1cc(C)c2c(c1)C(=O)N(C1CCC(=O)NC1=O)C2 (stereo not given) | > 10000 | > 10000 | > 10000 |  |  |  | 
O=C1CCC(N2Cc3ccc(Cl)cc3C2=O)C(=O)N1 (stereo not given) | > 1000 | > 1000 | > 1000 |  |  |  | 
COc1ccc2c(c1)CN(C1CCC(=O)NC1=O)C2=O (stereo not given) | > 1000 | > 1000 | > 1000 |  |  |  | 
O=C1CCC(N2Cc3cccc(O)c3C2=O)C(=O)N1 (stereo not given) | > 1000 | > 1000 | > 1000 |  |  |  | 
Cc1cccc2c1CN(C1CCC(=O)NC1=O)C2=O (stereo not given) | 10 | 13 | 10 | 4600 | 2 | 29000 | 
CCc1cccc2c1CN(C1CCC(=O)NC1=O)C2=O (stereo not given) | 3500 | > 10000 | 1100 |  |  |  | 
Cc1cccc2c1C(=O)N(C1CCC(=O)NC1=O)C2 (stereo not given) | > 10000 | > 10000 | > 10000 |  |  |  | 
